# What was measured:
# BHK-21 cells = assay: MTT assay for Maximum Non-Toxic Dose; type: cell-based
# HaCaT cells = assay: MTT cytotoxicity assay; type: cell-based, human; details: 100 µg/mL
# Outline: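 HaCaT keratinocytes were grown in DMEM with 10% FBS and 1% antibiotic-antimycotic at 37 °C, 5% CO₂. Cells were seeded at 1 × 10⁴/well for 24 h, then exposed to 1 to 100 µg/mL for 48 h, with 5-FU as the positive control and untreated cells as baseline. MTT (5 mg/mL) was added for 4 h, then SDS/DMF lysis buffer for 2 h, and plates read at 570 nm as percentage proliferation. Lower concentrations were retested to derive IC50 ± SE.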
# [1] = system: Dengue virus type-2 (DENV2) in BHK-21 cells; assay: Cytopathic effect; type: cell-based; details: DENV2-infected BHK-21 cells; concentrations within MNTD
# Outline: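 Maximal non-toxic dose in BHK-21 cells was first set by MTT. Cells were seeded at 1 × 10⁵/well and infected with DENV2 (MOI 0.02, DMEM with 2% FBS) for 1 h at 37 °C, 5% CO₂. At 1 h post-infection, compounds diluted in DMEM (2% FBS) within the non-toxic range were added, with castanospermine as the positive control. CPE was scored by phase-contrast microscopy, in triplicate.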
# [2] = DPPH free radical scavenging assay; type: physicochemical; details: ascorbic acid as reference
# Outline: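 DPPH (4 mg/100 ml in methanol) was mixed with test compound or ascorbic acid at 1 to 500 µg/ml in methanol. The control was DPPH plus methanol, and methanol alone served as blank. Samples were incubated 20–30 min at 37 °C and the decrease in absorbance at 515 nm read. Percentage scavenging was calculated from control versus sample absorbance, in triplicate.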
Structure (SMILES),Maximal non-toxic dose (MNTD) (BHK-21 cells) [µg/mL],Cell death (HaCaT cells),Inhibition / reduction in cytopathic effects [1],DPPH radical scavenging IC50 [2] [µg/mL]
"O=c1oc2ccccc2c(N(c2ccccc2)c2ccccc2)c1I [Compound T6, 4-diphenylamino-3-iodocoumarin]",0.1,very low percentages of cell death,did not exhibit significant inhibition of cytopathic effects,–
"O=c1oc2ccccc2c(Nc2ccccc2)c1I [Compound T4, 3-iodo-4-phenylaminocoumarin]",1,more than 60%,up to 12%,–
"O=c1cc(Nc2ccccc2)c2ccccc2o1 [Compound T5, 4-phenylaminocoumarin]",0.1,very low percentages of cell death,did not exhibit significant inhibition of cytopathic effects,–
"O[C@H]1[C@H](O)[C@@H](O)CN2CC[C@H](O)[C@H]12 [castanospermine, reference compound]",–,–,68%,–
"Cc1ccc(S(=O)(=O)[O-])cc1.Nc1c([I+]c2ccccc2)c(=O)oc2ccccc12 [Compound T2, 4-amino-3-phenyliodoniocoumarin tosylate]",–,more than 60%,up to 12%,≥ 50
"Nc1cc(=O)oc2ccccc12 [Compound T1, 4-aminocoumarin]",2.5,very low percentages of cell death,did not exhibit significant inhibition of cytopathic effects,–

# — publication PMC12218390 (Scientific Reports, 2025)
